Assay results: PMC7126824 (European Journal of Medicinal Chemistry, 2011)
Like-named read-outs stand apart in the source and are kept apart here.

Columns and labels:
[1] = test system: HEL (human lung fibroblast) cells; experiment: Cytostatic activity: inhibition of cell proliferation; type: cell-based; settings: read-out: IC50 (50% inhibitory concentration)
[2] = test system: HeLa (human cervix carcinoma) cells; experiment: Cytostatic activity: inhibition of tumor cell proliferation; type: cell-based; settings: read-out: IC50 (50% inhibitory concentration)
Outline: (§1)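 Exponentially growing tumour cells were seeded in 96-well plates with a range of test-compound concentrations: CEM lymphocytes at 75,000 cells/well for 3 days, HeLa cervix carcinoma cells at 20,000 cells/well for 4 days. Viable cells were counted with a Coulter counter. The 50% value is the concentration inhibiting tumour cell proliferation by 50%.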

[3] = test system: CEM (human lymphocyte) cells; experiment: as above; type: cell-based; settings: read-out: IC50 (50% inhibitory concentration)
Outline: as §1

[4] = test system: MDCK, HEL, CrFK, HeLa and CEM cells; experiment: Cytostatic activity over the cell culture panel of Table 4; type: cell-based; settings: read-out: IC50, range over the cell cultures
HCMV AD-169 strain = experiment: Antiviral assay: inhibition of virus-induced cytopathicity in HEL cell cultures; type: cell-based, human cytomegalovirus; settings: Human betaherpesvirus 5, AD169, HEL, read-out: EC50 against HCMV AD-169 strain
HCMV Davis strain = experiment: as above; type: cell-based, human cytomegalovirus; settings: Human betaherpesvirus 5, HEL, read-out: EC50 against HCMV Davis strain

SMILES: S=C(NN=Cc1ccc(Cl)s1)Nc1ccccc1 [Compound 2, 5-Chlorothiophene-2-carboxaldehyde-N(4)phenyl thiosemicarbazone]
- IC50 [1]: 10.4 µM
- IC50 [2]: 7.1 µM
- IC50 ([3]; Homo sapiens, CCRF-CEM): 10 µM
- IC50 [4]: 7.1 to 57.8 µM

SMILES: N.N.[Cl][Pt][Cl] [cisplatinum, reference compound]
- IC50 ([3]; CEM cells): 2.2 µM

SMILES: Nc1nc(O)c2ncn(COC(CO)CO)c2n1 [ganciclovir]
- EC50 (HCMV AD-169 strain): 5 µM
- EC50 (HCMV Davis strain): 3.4 µM
